T cruzi repl: inhibitors of intracellular T. cruzi growth, primary screen, luminescence, NIH3T3 host cells. T. cruzi beta-gal in NIH3T3, 90 h. inhibition, % (concentration not given with the values). 1.4% of 300,000 active. AID 1885, 2009;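 active = mean inhibition across valid replicates above about 55%, limit read from the data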;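 note: signal also drops with host cell toxicity which is not excluded here; 0% = plate median of DMSO wells and 100% = zero luminescence signal; higher percent means less beta-gal luminescence so fewer parasites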
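assay system = mouse NIH/3T3 fibroblasts infected with β-gal-expressing T. cruzi Tulahuen C4 | input = 5,000 NIH/3T3 host cells per well | buffer or medium = DMEM plus 2% FBS | timing = 3 h host attachment, then at least 90 h co-culture | measured by = GalScreen luminescence, 60 min | evaluation = luminescence reflecting intracellular parasite burden, expressed as percent inhibition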
Mdm2 MdmX PPI: inhibitors of human Mdm2-MdmX association, primary screen, cell-based, luminescence, split luciferase, SaOS-2, uHTS; inhibition, % at 8 µM; SaOS-2 split-luciferase Mdm2/MdmX complementation; 3% of 330,000 active; Protein Mdm4 (Homo sapiens) + E3 ubiquitin-protein ligase Mdm2 (Homo sapiens), …;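 active = inhibition of at least 50% at 8 µM in the primary screen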
Target sequence (O15151 whole entry, looked up): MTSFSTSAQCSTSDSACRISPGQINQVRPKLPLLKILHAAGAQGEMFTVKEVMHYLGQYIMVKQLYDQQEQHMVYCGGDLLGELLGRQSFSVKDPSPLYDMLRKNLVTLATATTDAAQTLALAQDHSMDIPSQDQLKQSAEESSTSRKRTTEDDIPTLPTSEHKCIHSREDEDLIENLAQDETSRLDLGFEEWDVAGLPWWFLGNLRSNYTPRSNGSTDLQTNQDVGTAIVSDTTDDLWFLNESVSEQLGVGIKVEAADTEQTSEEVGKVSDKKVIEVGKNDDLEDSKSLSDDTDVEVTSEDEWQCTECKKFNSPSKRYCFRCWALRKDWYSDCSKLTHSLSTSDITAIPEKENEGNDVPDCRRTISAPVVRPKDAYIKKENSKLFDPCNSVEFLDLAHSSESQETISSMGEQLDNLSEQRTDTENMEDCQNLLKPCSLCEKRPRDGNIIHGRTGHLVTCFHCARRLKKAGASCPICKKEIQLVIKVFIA
Target sequence (Q00987 whole entry, looked up): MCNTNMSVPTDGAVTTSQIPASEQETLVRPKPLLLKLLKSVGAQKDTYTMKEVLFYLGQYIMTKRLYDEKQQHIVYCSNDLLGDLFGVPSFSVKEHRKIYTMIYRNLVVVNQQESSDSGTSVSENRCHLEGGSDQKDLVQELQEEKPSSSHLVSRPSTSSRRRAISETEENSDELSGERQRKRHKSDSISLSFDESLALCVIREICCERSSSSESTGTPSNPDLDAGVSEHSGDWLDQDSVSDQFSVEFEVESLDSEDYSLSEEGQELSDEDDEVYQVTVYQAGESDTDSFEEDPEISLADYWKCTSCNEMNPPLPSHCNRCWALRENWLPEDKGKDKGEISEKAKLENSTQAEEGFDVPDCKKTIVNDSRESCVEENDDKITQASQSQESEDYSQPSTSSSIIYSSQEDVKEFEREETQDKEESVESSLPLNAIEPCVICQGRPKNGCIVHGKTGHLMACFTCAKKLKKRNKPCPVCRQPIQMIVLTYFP
Beta apoptosis: inhibitors of cytokine-induced beta cell apoptosis, primary screen, luminescence. 0.8% of 300,000 active. protection from apoptosis, % (concentration not given with the values). INS-1E cytokine-induced death, ATP luminescence, 48 h; percent of positive-control rescue, neutral wells zero;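 active = Every replicate reaches about 75%, or at least half do and their mean reaches it too, limit read from the data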;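 note: 0% = cytokine-treated negative control wells and 100% = positive control rescue; higher means more ATP so stronger rescue from cytokine killing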
Calb FLC: C. albicans growth inhibition with fluconazole, primary screen, CaCi-2 strain, Alamar Blue fluorescence; C. albicans CaCi-2 + fluconazole, 48 h; growth inhibition, % (no concentration beside the values); 0.57% of 300,000 active; AID 1979, 2009;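 active = growth inhibition above about 58% in most replicates, limit read from the data, passing the limit was not always enough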;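 note: all wells also contain fluconazole at 8 µg/ml as a sub-toxic cotreatment; 0% = median of DMSO wells and 100% = median of geldanamycin control wells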
SKKanGAS inh: S. pyogenes SKKanGAS growth inhibitors in kanamycin, primary screen, streptokinase expression inhibitor project, SKKanGAS strain, BacTiter-Glo luminescence | inhibition, % at 7.5 µM | 6 h | 1.3% of 300,000 active | AID 1662, 2009;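 active = mean replicate score, as percent of positive control median, at least 50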;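 note: strain carries kanamycin resistance gene driven by streptokinase promoter and grows in 40 µg/ml kanamycin; loss of luminescence reflects streptokinase promoter inhibition or plain growth inhibition; 0% = median of DMSO wells and 100% = positive control at its reference dose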
CSC inhib: cancer stem cell viability inhibitors, primary screen, luminescence; AID 2717, 2010; cancer stem cell-like cells viability; 1.1% of 300,000 active; inhibition, % at 7.5 µM; in the data active = inhibition above about 75%; tested in HMLE shEcad cells
Mdm2 MdmX conf: Mdm2-MdmX complex disruptors, retested hits, confirmation, luminescence, single concentration | shares compounds with Mdm2 MdmX PPI | Mdm2-MdmX binding, luminescent assay | inhibition, % at 8 µM | 55% of 10,000 active | AID 489028, 2010; in the data active = inhibition above about 40%
Full FLuc ctr: full-length luciferase signal inhibition, confirmation, counter-screen for Mdm2/MdmX interaction inhibitor project, cell-based, single concentration, SaOS-2 | inhibition, % at 8 µM | shares compounds with Mdm2 MdmX PPI | 77% of 6,200 active | AID 504607, 2011 | SaOS-2 full-length luciferase counterscreen, luminescence;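 active = mean inhibition at 8 µM reaching about 37%, which flags the compound as non-specific, limit read from the data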;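 note: p53-null SaOS-2 cells with luciferase driven by a doxycycline-inducible promoter; compound on cells about two nights before reading with doxycycline added after day one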
An asterisk follows results filed as active; / = not tested or not shown. The list is not random: actives were taken first. Their share in the collection is about 5.7%.

SMILES | T cruzi repl | Mdm2 MdmX PPI | Beta apoptosis | Calb FLC | SKKanGAS inh | CSC inhib | Mdm2 MdmX conf | others
COc1ccc(NC(=O)c2nc[nH]c2C(=O)Nc2ccccc2C)cc1 | 15.6 | 58.5* | -8.0 | -1.4 | 19.4 | 61.6 | 54.0* | Full FLuc ctr=48.5*
CC(C)C1Cc2c(sc3[nH]c(=S)n(Cc4ccccc4)c(=O)c23)CO1 (stereo not drawn) | 1.5 | 52.8* | 16.3 | 5.4 | 81.8* | 138.8* | -5.0
COc1ccc(C(=O)NCC(c2ccco2)N(C)C)cc1S(=O)(=O)NCc1ccc(Cl)cc1 (stereo not drawn) | / | 18.0 | 1.1 | / | / | / | /
CCc1sc(C(=O)N2CCN(C(=O)c3ccccc3)CC2)cc1C | / | -11.5 | 1.1 | / | / | -7.2 | /
COc1ccc2nc(NC(=O)/C=C/c3ccc4c(c3)OCO4)sc2c1 | -19.3 | 82.8* | / | -10.6 | -1.6 | 0.6 | 52.4* | Full FLuc ctr=35.2
CC(OC(=O)CNC(=O)c1ccc(Cl)cc1)C(=O)NC1CCCCC1C (stereo not drawn) | -9.3 | -17.1 | / | -5.0 | -13.3 | -7.6 | /
NS(=O)(=O)c1ccc(CNC(=O)CNC(=O)c2ccc(Br)o2)cc1 | -2.1 | -6.4 | -4.0 | 3.5 | 0.8 | -11.6 | /
COc1ccc(OCC(=O)N(Cc2sccc2C)C2CCS(=O)(=O)C2)cc1 (stereo not drawn) | 1.2 | 7.0 | -2.8 | -27.5 | -3.7 | -5.8 | /
CCOC(=O)CCNC(=O)Nc1cc2nc(C)n(Cc3cccc(Cl)c3)c2nc1C | 4.2 | 14.3 | -9.4 | -1.4 | -2.0 | -4.8 | /
CCOC(=O)C1(N(CC)CC)Sc2cc(C)ccc2NC1=O (stereo not drawn) | -4.5 | 68.1* | 8.3 | 20.9 | -8.7 | 37.2 | 68.6* | Full FLuc ctr=52.2*
CCc1ccc(S(=O)(=O)Nc2cc3c(cc2C)n(C)c(=O)n3C)cc1 | -38.5 | 57.9* | 56.4 | 23.3 | -4.2 | 33.6 | 55.0* | Full FLuc ctr=59.5*
COc1ccc(OCC(=O)Nc2ccccc2N2CCCCC2)cc1 | 25.9 | 60.8* | 8.8 | 0.9 | 6.5 | 60.7 | 76.0* | Full FLuc ctr=59.1*
CC1CCN(C(=O)COC(=O)C23CC4CC(CC(O)(C4)C2)C3)CC1 | / | 5.1 | -13.4 | / | / | / | /
O=C1c2cccc3cc(Br)cc(c23)C(=O)N1Nc1ccc(Br)cc1 | -9.4 | 72.8* | 5.0 | 2.9 | 11.1 | -8.1 | 62.6* | Full FLuc ctr=74.4*
CC(C)CN(C(=O)CCNC(=O)c1ccc([N+](=O)[O-])cc1)C1CCS(=O)(=O)C1 (stereo not drawn) | / | -1.9 | -2.5 | / | / | -13.5 | /
CCc1nc2c(c(=O)[nH]1)C1(CCCC1)Cc1ccccc1-2 | 8.8 | 12.5 | 2.5 | -7.7 | -3.1 | -4.0 | /
CC(C)c1ccc(O)c(NC(=S)NC(=O)c2cccnc2)c1 | 5.3 | 5.0 | 2.9 | 27.1 | -9.9 | 30.4 | /
CCCCSc1nnc2n(CCc3ccccc3)c(=O)c3c4c(sc3n12)COC(C)(C)C4 | 34.8 | 55.3* | 26.0 | 14.5 | -11.5 | 2.7 | 24.6
Cn1c(-c2ccccc2)cc2onc(-c3ccccc3)c2c1=O | / | 61.6* | 9.7 | / | / | 6.2 | 37.5 | Full FLuc ctr=113.3*
COc1ccc2c(c1)c(CC(=O)Nc1nnc(C3CC3)s1)c(C)n2C(=O)c1ccc(Cl)cc1 | 56.7* | 82.8* | 15.0 | 1.3 | 10.3 | / | 79.8* | Full FLuc ctr=64.8*
COc1ccc(-c2nnc(Nc3nc4c(OC)cccc4s3)o2)c(OC)c1 | 41.3 | 68.0* | / | 101.2* | -24.1 | / | 58.2* | Full FLuc ctr=47.7*
CC(=O)c1ccc2noc(-c3ccccc3)c2c1 | 9.9 | 4.8 | -11.2 | 6.1 | -6.4 | -14.7 | /
CC(=O)c1ccccc1NC(=O)COC(=O)/C=C/c1ccc(OC(F)F)cc1 | -7.7 | 33.2 | -8.9 | 1.1 | -5.1 | -14.5 | /
COc1ccc(Cl)cc1NC(=O)CN(C)C1CCCCC1 | 16.0 | 12.8 | 0.8 | 7.5 | 2.3 | 9.3 | /
C[C@]12c3[nH]c4ccc(Cl)cc4c3CCN1C(=O)[C@@H](CC(=O)NCC13CC4CC(CC(C4)C1)C3)C[C@@H]2C(=O)N1CCCCC1 | / | 73.7* | / | / | / | / | 38.6
SMILES | T cruzi repl | Mdm2 MdmX PPI | Beta apoptosis | Calb FLC | SKKanGAS inh | CSC inhib | Mdm2 MdmX conf | others
O=C(NC1CCCCC1)c1cccc2c1C(=O)c1ccc(-c3ccc(OC(F)(F)F)cc3)cc1S2(=O)=O | / | 71.4* | 40.2 | / | / | / | 28.9 | Full FLuc ctr=79.0*
CC(C)N(C(=O)[C@H]1C[C@H](CC(=O)NCCCn2ccnc2)C(=O)N2CCc3c([nH]c4ccc(Cl)cc34)[C@]12C)C(C)C | / | 26.1 | / | / | / | / | /
CCn1cc(S(=O)(=O)Nc2cc(C)ccc2F)cn1 | -12.5 | 17.4 | / | -14.5 | -1.1 | / | /
Cc1cccc(NC(=O)c2cc3c(=O)n4ccccc4nc3n(CC(C)C)c2=N)c1 | 12.4 | 48.3 | 1.7 | 15.1 | -1.4 | 3.9 | /
COc1ccc(-c2oc3ccc(N4CCOCC4)cc3c2C#Cc2ccc(N)cc2)cc1 | -7.2 | 30.3 | -2.0 | 1.0 | 41.5 | -6.5 | /
CN(C)c1ccc(C(=O)Nc2nnc(C3=COCCO3)o2)cc1 | -5.9 | 9.0 | -8.2 | 1.2 | 3.1 | -5.3 | /
Cc1cc(Br)ccc1SCC(=O)OC/C(O)=C(\C#N)c1nc2ccccc2[nH]1 | 10.7 | 82.6* | 1.2 | 2.3 | 14.6 | 2.5 | -1.9
COc1ccc(NC(=O)CSCC(=O)Nc2ccc(S(=O)(=O)N3CCCC3)cc2)cc1 | 7.2 | 5.7 | 0.1 | -2.5 | -2.2 | / | /
CN1C2CCC1CC(NC(=O)c1cc(S(=O)(=O)N(C)C)c(Cl)cc1Cl)C2 (stereo not drawn) | / | 8.0 | -0.1 | / | / | -9.3 | /
COc1cccc(NC(=O)c2ccc(CN3CCN(c4ccccc4)CC3)cc2)c1 | -9.0 | 57.2* | -17.0 | 11.6 | -4.4 | -15.5 | 32.4
CC(=O)N1CCN(S(=O)(=O)c2cccc(C(=O)NCCc3ccc(Cl)cc3)c2)CC1 | 9.6 | 12.2 | 3.0 | -6.4 | -2.8 | -4.6 | /
O=C1CC(c2ccccc2)CC(O)=C1C=NCc1ccccc1 (stereo not drawn) | -5.6 | -1.8 | 5.0 | 13.3 | -4.8 | -6.3 | /
COc1ccc(C(=O)Nc2cccc(NC(=O)c3cccs3)c2)cc1 | 10.4 | 3.6 | -1.4 | -14.3 | -7.9 | 7.0 | /
COC(=O)c1ccc(NN=Nc2ccc(C)cc2)cc1 | -2.3 | -39.4 | -0.4 | -10.1 | 3.9 | -6.9 | /
Cc1c(/C=C2\NC(=O)NC2=O)c2ccccc2n1C | -0.9 | 1.0 | -1.1 | -7.4 | -7.1 | -5.4 | /

Assay outcomes (PubChem)
